Series [1] addresses T1, Pyruvate kinase PKM (Homo sapiens, UniProt P14618). Kind of series: Inhibition of recombinant human N-terminal His-tagged PKM2 expressed in Escherichia coli BL21 preincubated for 15 mins followed by PEP/NADH addition measured at 30 secs interval for 3 to 6 mins by fluorescent PK-LDH assay. The procedure, abridged: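 Human PKM2 with an N-terminal His tag, expressed in E. coli BL21 and Ni-agarose purified. Enzyme and compound preincubated 15 min in 50 mM Tris–HCl pH 7.5, 10 mM KCl, 5 mM MgCl2. NADH fluorescence read kinetically every 30 s for 3–6 min. IC50.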

In series [2] the target is T1, Pyruvate kinase PKM. Kind of series: Inhibition of recombinant human N-terminal His-tagged PKM1 expressed in Escherichia coli BL21 preincubated for 15 mins followed by PEP/NADH addition measured at 30 secs interval for 3 to 6 mins by fluorescent PK-LDH assay. The procedure, abridged: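 Human PKM1 with an N-terminal His tag, expressed in E. coli BL21 and Ni-agarose purified. Activity measured by PK–LDH coupling, with pyruvate formation tracked as NADH depletion by fluorescence in kinetic mode. IC50.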
Target sequence in this assay (P14618 whole entry): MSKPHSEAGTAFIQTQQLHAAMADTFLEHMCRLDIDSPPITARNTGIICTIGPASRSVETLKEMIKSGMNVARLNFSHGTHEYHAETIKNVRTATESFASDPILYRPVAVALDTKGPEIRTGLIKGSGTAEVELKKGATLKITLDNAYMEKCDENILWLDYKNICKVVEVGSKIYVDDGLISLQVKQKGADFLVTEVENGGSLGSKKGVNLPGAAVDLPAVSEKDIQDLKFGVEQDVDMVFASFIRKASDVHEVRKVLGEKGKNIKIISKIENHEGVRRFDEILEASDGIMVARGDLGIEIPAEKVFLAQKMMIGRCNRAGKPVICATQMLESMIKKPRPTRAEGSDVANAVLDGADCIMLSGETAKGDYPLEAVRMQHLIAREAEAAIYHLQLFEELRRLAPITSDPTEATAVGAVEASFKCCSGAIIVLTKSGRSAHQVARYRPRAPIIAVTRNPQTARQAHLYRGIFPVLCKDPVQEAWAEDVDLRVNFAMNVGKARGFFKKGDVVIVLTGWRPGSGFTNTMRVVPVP

The species entered for series [3] is Homo sapiens. As to the kind of experiment: Selectivity ratio of IC50 for recombinant human N-terminal His-tagged PKM1 expressed in Escherichia coli BL21 to IC50 for recombinant human N-terminal His-tagged PKM2 expressed in Escherichia coli BL21.
For another series, the target named is Pyruvate kinase PKLR (Homo sapiens, UniProt P30613). As to the kind of experiment: Inhibition of recombinant human N-terminal His-tagged PKL expressed in Escherichia coli preincubated for 15 mins followed by PEP/NADH addition measured at 30 secs interval for 3 to 6 mins by fluorescent PK-LDH assay.
Sequence of Pyruvate kinase PKLR (P30613 whole entry): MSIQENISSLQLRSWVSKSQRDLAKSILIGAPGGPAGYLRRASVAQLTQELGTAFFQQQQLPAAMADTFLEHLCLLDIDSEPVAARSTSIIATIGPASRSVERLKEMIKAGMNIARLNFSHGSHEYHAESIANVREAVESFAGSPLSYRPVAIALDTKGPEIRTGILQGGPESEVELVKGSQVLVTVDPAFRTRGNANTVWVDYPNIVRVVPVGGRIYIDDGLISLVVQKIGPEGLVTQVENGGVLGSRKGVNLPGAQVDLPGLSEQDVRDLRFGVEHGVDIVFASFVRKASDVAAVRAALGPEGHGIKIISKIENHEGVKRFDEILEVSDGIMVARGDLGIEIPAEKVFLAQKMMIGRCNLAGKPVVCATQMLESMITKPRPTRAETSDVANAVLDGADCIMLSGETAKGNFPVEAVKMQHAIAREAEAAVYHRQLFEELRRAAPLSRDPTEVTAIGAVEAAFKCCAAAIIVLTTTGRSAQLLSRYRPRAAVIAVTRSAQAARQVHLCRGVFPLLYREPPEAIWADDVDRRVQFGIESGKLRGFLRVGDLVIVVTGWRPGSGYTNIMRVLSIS
The species entered for series [4] is Homo sapiens. Kind of series: Selectivity ratio of IC50 for recombinant human N-terminal His-tagged PKL expressed in Escherichia coli to IC50 for recombinant human N-terminal His-tagged PKM2 expressed in Escherichia coli BL21.
The next series has as its system HCT-116. Kind of series: Antiproliferative activity against human HCT116 cells after 48 hrs by MTS assay. Format: functional, cell-based. As to conditions: HCT-116, 48 h. The procedure, abridged:
(§1)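 Cells kept in RPMI 1640 with 9% FBS at 37°C, 5% CO2. 5000 cells/well seeded, left 12 h, then exposed to a range of compound concentrations or DMSO (negative control) for 48 h. MTS added, 3 h at 37°C, absorbance read at 490 nm. IC50 ± SD.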
A general note: Tetrazolium dyes change colour on reduction, which living cells bring about.

The next series has as its system HeLa. Kind of series: Antiproliferative activity against human HeLa cells after 48 hrs by MTS assay. Format: functional, cell-based. The procedure, abridged:
as §1

For series [5], the system named is NCI-H1299. Kind of series: Antiproliferative activity against human NCI-H1299 cells after 48 hrs by MTS assay. Format: functional, cell-based. The following applies: NCI-H1299, 48 h. The procedure, abridged:
as §1

A further series relates to BEAS-2B. Kind of series: Cytotoxicity against human BEAS2B cells assessed as reduction in cell viability after 48 hrs by MTS assay. The class given is cell-based. In a few lines:
as §1

Series [6] is described as follows: Selectivity index, ratio of IC50 for human BEAS2B cells to IC50 for human NCI-H1299 cells. As to conditions: BEAS2B cells and NCI-H1299 cells, read-out: Ratio IC50. The class given is toxicity.
Series [7] has as its system NCI-H1299. As to the kind of experiment: Antiproliferative activity against human NCI-H1299 cells after 48 hrs in presence of PKM2 activator FBP by MTS assay. The class given is functional, cell-based. As to conditions: NCI-H1299, 48 h. In a few lines: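 H1299 cells in RPMI 1640 with 9% FBS at 37°C, 5% CO2. 5000 cells/well, 12 h attachment, then 48 h treatment at graded concentrations with FBP (100 µM) added. MTS read-out (3 h, 37°C, A490). IC50 ± SD.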

pIC50: −log10 of the molar value. Some results are limits rather than exact numbers.

These results are taken from ChEMBL document CHEMBL4118079, “Discovery of novel naphthoquinone derivatives as inhibitors of the tumor cell specific M2 isoform of pyruvate kinase” (Eur J Med Chem, 2017).

With `O=C1C=C(CSC(=S)N2CCN(c3ccccc3)CC2)C(=O)c2ccccc21`, the negative logarithm of the IC50 (pIC50) (in general, the negative decadic logarithm of the IC50, by convention in mol/L) on Pyruvate kinase PKM [1] is 5.85; on Pyruvate kinase PKM [2], 5.20; at Pyruvate kinase PKLR, 5.42; in the series with HCT-116 it was less than 4.70; in the series on HeLa it was less than 4.70; in the series with NCI-H1299 [5], 5.06. Moreover, the inhibition entry at Pyruvate kinase PKM [1] was “Dose-dependent effect”. Also, the Ratio IC50 in the series listed under Homo sapiens [3] came out at 4.5; in the series filed under Homo sapiens [4] it was 2.7.

For `CC1=C(CSC(=S)N2CCN(C)CC2)C(=O)c2ccccc2C1=O`, the negative-log IC50 (pIC50) at Pyruvate kinase PKM [1] is 4.85; with HCT-116, 5.55; in the series on HeLa it was 5.80; in the series with NCI-H1299 [5], 5.61.

Consider `CC1=C(CSC(=S)N2CCSCC2)C(=O)c2ccccc2C1=O`, for which the pIC50 is 5.23 at Pyruvate kinase PKM [1]; 6.05 in the series with HCT-116; 6.49 with HeLa; 5.92 with NCI-H1299 [5]; 4.98 in the series on BEAS-2B. Besides, the selectivity ratio in [6] was found to be 8.6.

As for `CCCN(CCC)C(=S)SCC1=C(C)C(=O)c2ccccc2C1=O`, the pIC50 on Pyruvate kinase PKM [1] was 5.17; in the series with HCT-116, 5.22; in the series on HeLa it was 4.92; in the series with NCI-H1299 [5], 5.37.

`CC1=C(CSC(=S)N2CCN(C(C)C)CC2)C(=O)c2ccccc2C1=O`: the negative logarithm of the IC50 (pIC50) at Pyruvate kinase PKM [1] is less than 4.70; in the series with HCT-116, 5.71; in the series with HeLa, 5.66; in the series with NCI-H1299 [5] it was 5.39.

Take `CC1=C(CSC(=S)NCc2ccccc2)C(=O)c2ccccc2C1=O`: the pIC50 is 5.66 at Pyruvate kinase PKM [1], 5.76 with HCT-116, 5.89 in the series with HeLa and 5.32 in the series with NCI-H1299 [5].

As for `CC1=C(SC(=S)N2CCCCC2)C(=O)c2ccccc2C1=O`, the pIC50 at Pyruvate kinase PKM [1] was 5.31; in the series with HCT-116, 5.45; in the series on HeLa it was 5.89; in the series with NCI-H1299 [5], 4.99.

On to `CC1=C(CSC(=S)N(C)C2CCCCC2)C(=O)c2ccccc2C1=O`, for which the pIC50 was 5.29 on Pyruvate kinase PKM [1], 4.97 in the series with HCT-116, 4.87 in the series on HeLa and 4.95 in the series on NCI-H1299 [5].

As for `CC(=O)N1CCN(C(=S)SC2=C(C)C(=O)c3ccccc3C2=O)CC1`, the pIC50 at Pyruvate kinase PKM [1] was less than 4.70; with HCT-116 it was 5.31; in the series with HeLa, 4.97; in the series with NCI-H1299 [5], 5.18.

For `CC1=C(CSC(=S)N(CCO)CCO)C(=O)c2ccccc2C1=O`, the pIC50 on Pyruvate kinase PKM [1] is less than 4.70; in the series with HCT-116, 5.65; in the series with HeLa, 5.32; in the series with NCI-H1299 [5] it was 5.71.

Consider `CCCCN(CCCC)C(=S)SCC1=C(C)C(=O)c2ccccc2C1=O`, for which the negative-log IC50 (pIC50) was 5.34 on Pyruvate kinase PKM [1], 4.96 in the series with HCT-116, 4.73 with HeLa and 5.19 in the series with NCI-H1299 [5].

As to `CC1=C(CSC(=S)N2CCOCC2)C(=O)c2ccccc2C1=O`, the pIC50 at Pyruvate kinase PKM [1] is 4.82; in the series on HCT-116, 6.10; in the series with HeLa it was 6.02; with NCI-H1299 [5], 5.91.

Take `CC1=C(CSC(=S)NCc2cccnc2)C(=O)c2ccccc2C1=O`: the negative-log IC50 (pIC50) on Pyruvate kinase PKM [1] is less than 4.70; in the series with HCT-116 it was 6.74; in the series on HeLa it was 6.42; in the series with NCI-H1299 [5], 5.97.

As to `CCCN(CCC)C(=S)SCc1cc(OC)c2ccccc2c1OC`, the pIC50 on Pyruvate kinase PKM [1] was 4.81; in the series with HCT-116 it was less than 4.70; with HeLa, less than 4.70; in the series with NCI-H1299 [5] it was less than 4.70.

Take `CC1=C(CSC(=S)NCc2ccccn2)C(=O)c2ccccc2C1=O`: the pIC50 was less than 4.70 at Pyruvate kinase PKM [1], 5.27 with HCT-116, 5.17 in the series with HeLa and 5.35 in the series with NCI-H1299 [5].

For the compound `CCCN(CCC)C(=S)SC1=C(C)C(=O)c2ccccc2C1=O`, the pIC50 is 5.00 at Pyruvate kinase PKM [1], 5.37 in the series on HCT-116, less than 4.70 in the series on HeLa and 4.81 in the series on NCI-H1299 [5].

For `CC(C)=CC[C@@H](O)C1=CC(=O)c2c(O)ccc(O)c2C1=O` [SHIKONIN], the Ratio IC50 is 1.5 in the series filed under Homo sapiens [3] and 4.5 in the series listed under Homo sapiens [4]. In addition, the negative logarithm of the IC50 (pIC50) in the series with HCT-116 is 5.74; in the series on HeLa it was 5.61; with NCI-H1299 [5] it was 5.73; in the series on BEAS-2B, 5.27. The selectivity ratio in series [6] amounted to 2.9.

As to `CC1=C(CSC(=S)N2CCSC2)C(=O)c2ccccc2C1=O`, the pIC50 on Pyruvate kinase PKM [1] was 5.28; in the series with HCT-116, 5.76; in the series on HeLa, 5.71; with NCI-H1299 [5] it was 5.48.

With `O=C1C=C(CSC(=S)N2CCOCC2)C(=O)c2ccccc21`, the pIC50 was 5.37 on Pyruvate kinase PKM [1], 5.43 with HCT-116, 5.62 in the series with HeLa and 5.24 in the series with NCI-H1299 [5].

Regarding `CC1=C(SC(=S)N2CCOCC2)C(=O)c2ccccc2C1=O`, the pIC50 on Pyruvate kinase PKM [1] is 5.07; in the series on HCT-116, 5.64; in the series on HeLa, 5.67; in the series with NCI-H1299 [5], 5.49.

On to `O=C1C=C(CSC(=S)N2CCCCC2)C(=O)c2ccccc21`, for which the negative logarithm of the IC50 (pIC50) is 5.76 on Pyruvate kinase PKM [1]; 5.63 in the series on HCT-116; 6.04 with HeLa; 5.69 with NCI-H1299 [5]; 4.71 in the series on BEAS-2B. Also, in series [6], the selectivity ratio stood at 9.4.

Regarding `CC1=C(CSC(=S)NN2CCN(C)CC2)C(=O)c2ccccc2C1=O`, the negative logarithm of the IC50 (pIC50) on Pyruvate kinase PKM [1] is less than 4.70; in the series on HCT-116, 5.70; in the series on HeLa, 5.41; in the series on NCI-H1299 [5], less than 4.70.

Consider `C=CCN(CC=C)C(=S)SCC1=C(C)C(=O)c2ccccc2C1=O`, for which the pIC50 on Pyruvate kinase PKM [1] is 4.85; with HCT-116, 5.66; with HeLa, 5.94; with NCI-H1299 [5], 5.49.

With `CC1=C(CSC(=S)N2CCCC2)C(=O)c2ccccc2C1=O`, the pIC50 was 4.70 at Pyruvate kinase PKM [1], 5.84 with HCT-116, 6.06 with HeLa and 5.79 in the series on NCI-H1299 [5].

Take `CC1=C(CSC(=S)NCc2ccncc2)C(=O)c2ccccc2C1=O`: the pIC50 was less than 4.70 at Pyruvate kinase PKM [1], 6.23 in the series with HCT-116, 6.30 in the series with HeLa and 6.17 in the series on NCI-H1299 [5].

For the compound `CC1=C(CSC(=S)NN2CCCCC2)C(=O)c2ccccc2C1=O`, the pIC50 is less than 4.70 at Pyruvate kinase PKM [1], 5.13 in the series on HCT-116, 4.98 with HeLa and 5.36 in the series on NCI-H1299 [5].

In the case of `CC1=C(CSC(=S)N2CC(C)OC(C)C2)C(=O)c2ccccc2C1=O` (stereo not drawn), the negative-log IC50 (pIC50) at Pyruvate kinase PKM [1] is 4.93; in the series on HCT-116 it was 5.96; in the series on HeLa, 6.06; in the series with NCI-H1299 [5], 5.83.

For `CCN(CC)C(=S)SCC1=CC(=O)c2ccccc2C1=O`, the pIC50 at Pyruvate kinase PKM [1] is 5.59; in the series on HCT-116 it was 5.74; with HeLa it was 6.29; in the series on NCI-H1299 [5], 5.72.

On to `CCN(CC)C(=S)SCC1=C(C)C(=O)c2ccccc2C1=O`, for which the pIC50 was 5.06 at Pyruvate kinase PKM [1]; 6.39 with HCT-116; 6.41 with HeLa; 6.05 with NCI-H1299 [5]; 5.80 in the series on NCI-H1299 [7]; 4.82 with BEAS-2B. Moreover, in series [6], the selectivity ratio worked out at 17.

With `CCN(CC)CCNC(=S)SCC1=C(C)C(=O)c2ccccc2C1=O`, the pIC50 at Pyruvate kinase PKM [1] is less than 4.70; with HCT-116, 5.47; with HeLa it was 5.24; in the series with NCI-H1299 [5], 5.40.

`CNC(=S)SCC1=C(C)C(=O)c2ccccc2C1=O`: the pIC50 is less than 4.70 on Pyruvate kinase PKM [1], 5.34 in the series with HCT-116, 5.08 in the series with HeLa and 5.27 with NCI-H1299 [5].

`CC(=O)N1CCN(C(=S)SCC2=C(C)C(=O)c3ccccc3C2=O)CC1`: the pIC50 at Pyruvate kinase PKM [1] is less than 4.70; in the series on HCT-116 it was 5.68; in the series on HeLa it was 5.45; in the series with NCI-H1299 [5], 5.33.
